In ChEMBL document CHEMBL4219181, “Site-specific effect of polar functional group-modification in lipids of TLR2 ligands for modulating the ligand immunostimulatory activity” (Bioorg Med Chem Lett, 2018):
Activity calls are given as the source filed them. The calls are words filed in the database; no cut-off is given here. Where a SMILES comes first, the peptide text is derived from it. The star is where a group is joined. Propyl(2R-PamO,3-PamO) = CCCCCCCCCCCCCCCC(=O)OC[C@H](C*)OC(=O)CCCCCCCCCCCCCCC; X1 = CCCCCCCCCCCCCCCC(=O)OC[C@H](C*)OC(=O)CCCCCNC(=O)CCCCCCCC; X2 = CCCCCCCCCCCCCCCC(=O)OC[C@H](C*)OC(=O)CCNC(=O)CCCCCCCCCCC; X3 = CCCCCCCCCCCCCCCC(=O)OC[C@H](C*)OC(=O)CCCNC(=O)CCCCCCCCCC; X4 = CCCCCCCCCCCCCCCC(=O)OC[C@H](C*)OC(=O)CCCCCCNC(=O)CCCCCCC; X5 = CCCCCCCCCCCCCCCC(=O)OC[C@H](C*)OC(=O)CCCCNC(=O)CCCCCCCCC; X6 = CCCCCCCCCCCCCCCC(=O)O[C@H](COC(=O)CCCCCCCCCCNC(=O)CCC)C*; X7 = CCCCCCCCCCCCCCCC(=O)O[C@H](COC(=O)CCCCCCCCNC(=O)CCCCC)C*; X8 = CCCCCCCCCCCCCCCC(=O)O[C@H](COC(=O)CCCCCCCCCCCNC(=O)CC)C*; X9 = CCCCCCCCCCCCCCCC(=O)O[C@H](COC(=O)CCCCCCCCCNC(=O)CCCC)C*

Experiments:
Toll-like receptor 2 [1] = biological target: Toll-like receptor 2 (Homo sapiens, UniProt O60603); assay: Inhibition of biotin labelled Pam2CSK4 binding to His tagged human TLR2 after 45 mins by AlphaScreen assay
Chain of Toll-like receptor 2 (Homo sapiens, UniProt O60603) (O60603 whole entry): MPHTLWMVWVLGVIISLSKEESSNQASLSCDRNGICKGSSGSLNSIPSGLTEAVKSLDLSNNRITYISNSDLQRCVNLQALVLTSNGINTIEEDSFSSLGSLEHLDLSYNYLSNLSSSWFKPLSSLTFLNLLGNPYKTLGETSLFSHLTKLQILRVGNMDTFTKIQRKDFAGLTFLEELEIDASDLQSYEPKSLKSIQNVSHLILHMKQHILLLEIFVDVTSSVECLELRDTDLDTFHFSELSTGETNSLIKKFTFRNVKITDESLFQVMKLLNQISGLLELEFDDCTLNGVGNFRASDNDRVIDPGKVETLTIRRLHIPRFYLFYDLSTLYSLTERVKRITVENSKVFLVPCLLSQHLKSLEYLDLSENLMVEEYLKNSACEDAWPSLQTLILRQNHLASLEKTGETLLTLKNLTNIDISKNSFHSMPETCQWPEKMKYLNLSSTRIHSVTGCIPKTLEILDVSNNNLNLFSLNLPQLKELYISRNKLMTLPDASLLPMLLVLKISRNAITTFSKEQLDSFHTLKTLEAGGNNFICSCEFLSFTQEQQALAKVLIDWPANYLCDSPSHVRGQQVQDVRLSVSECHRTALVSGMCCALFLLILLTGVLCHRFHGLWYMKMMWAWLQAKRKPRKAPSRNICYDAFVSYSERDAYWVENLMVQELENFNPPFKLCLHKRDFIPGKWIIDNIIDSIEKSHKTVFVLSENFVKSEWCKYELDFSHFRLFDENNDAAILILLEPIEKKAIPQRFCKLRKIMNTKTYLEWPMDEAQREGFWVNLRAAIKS
Outline: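 Competitive binding was measured by AlphaScreen using His-tagged human TLR2 protein and biotinylated Pam2CSK4 as the tracer ligand. Competing ligands displace Pam2CSK4-biotin and lower the luminescent proximity signal.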

Toll-like receptor 2 [2] = biological target: Toll-like receptor 2 (Mus musculus, UniProt Q9QUN7); assay: Inhibition of biotin labelled Pam2CSK4 binding to mouse TLR2 Fc chimera protein after 45 mins by AlphaScreen assay
Chain of Toll-like receptor 2 (Mus musculus, UniProt Q9QUN7) (Q9QUN7 whole entry): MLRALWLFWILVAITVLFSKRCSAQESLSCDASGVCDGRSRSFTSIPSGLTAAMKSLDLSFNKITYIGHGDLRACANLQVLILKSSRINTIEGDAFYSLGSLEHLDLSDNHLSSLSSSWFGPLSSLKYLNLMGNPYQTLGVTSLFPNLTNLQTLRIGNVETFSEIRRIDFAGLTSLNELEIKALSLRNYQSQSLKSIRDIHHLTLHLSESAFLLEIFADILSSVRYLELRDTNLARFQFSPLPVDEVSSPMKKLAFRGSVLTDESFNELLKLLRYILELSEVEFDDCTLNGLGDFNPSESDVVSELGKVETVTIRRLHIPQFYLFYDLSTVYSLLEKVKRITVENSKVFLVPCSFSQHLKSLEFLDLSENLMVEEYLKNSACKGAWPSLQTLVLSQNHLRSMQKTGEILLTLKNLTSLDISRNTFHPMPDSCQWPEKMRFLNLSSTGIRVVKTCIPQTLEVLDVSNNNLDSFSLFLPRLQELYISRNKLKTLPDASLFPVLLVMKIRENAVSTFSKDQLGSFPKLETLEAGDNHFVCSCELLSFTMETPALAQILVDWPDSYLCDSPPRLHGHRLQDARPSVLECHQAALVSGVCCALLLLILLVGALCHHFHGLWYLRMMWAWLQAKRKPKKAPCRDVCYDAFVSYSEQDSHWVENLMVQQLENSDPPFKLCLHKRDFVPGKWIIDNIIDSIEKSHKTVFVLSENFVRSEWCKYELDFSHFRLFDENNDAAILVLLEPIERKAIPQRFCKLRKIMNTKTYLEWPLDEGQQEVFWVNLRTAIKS

THP-1 [3] = assay: Immunostimulatory activity in human THP1 cells assessed as increase in TNF-alpha production at 1 to 100 nM after 24 hrs by ELISA; format: functional, cell-based
RAW264.7 [4] = assay: Immunostimulatory activity in mouse RAW264.7 cells assessed as increase in TNF-alpha production at 1 to 100 nM after 24 hrs by ELISA; format: functional, cell-based
THP-1 [5] = assay: Immunostimulatory activity in human THP1 cells assessed as increase in IL-6 production at 1 to 100 nM after 24 hrs by ELISA; format: functional, cell-based
Outline: (§1)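 PMA-differentiated THP-1 human monocytic cells were incubated with a range of ligand concentrations. Secreted IL-6 was measured by ELISA. Data are mean ± standard error of triplicate values, and similar results were obtained in two or three independent experiments.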

RAW264.7 [6] = assay: Immunostimulatory activity in mouse RAW264.7 cells assessed as increase in IL-6 production at 1 to 100 nM after 24 hrs by ELISA; format: functional, cell-based
Outline: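 Murine RAW264.7 macrophages were incubated with various ligand concentrations, and secreted IL-6 was quantified by ELISA. Values are mean ± standard error of triplicates, with results reproduced in two or three independent experiments.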

THP-1 [7] = assay: Immunostimulatory activity in human THP1 cells assessed as increase in IL-6 production after 24 hrs by ELISA; format: functional, cell-based; outline: as §1
THP-1 [8] = assay: Immunostimulatory activity in human THP1 cells assessed as increase in TNF-alpha production after 24 hrs by ELISA; format: functional, cell-based

| Structure (SMILES) | IC50 (Toll-like receptor 2 [1]) [µM] | IC50 (Toll-like receptor 2 [2]) [µM] | Activity (THP-1 [3]) | Activity (RAW264.7 [4]) | Activity (THP-1 [5]) | Activity (RAW264.7 [6]) | Activity (THP-1 [7]) | Activity (THP-1 [8]) |
| --- | --- | --- | --- | --- | --- | --- | --- | --- |
| CCCCCCCCCCCCCCCC(=O)OC[C@H](CSC[C@H](N)C(=O)N[C@@H](CO)C(=O)N[C@@H](CCCCN)C(=O)N[C@@H](CCCCN)C(=O)N[C@@H](CCCCN)C(=O)N[C@@H](CCCCN)C(=O)O)OC(=O)CCCCCCCCCCCCCCC (H-C(Propyl(2R-PamO,3-PamO))SKKKK-OH) | 0.426 to 0.55 | 0.349 | inactive | inactive |  |  |  |  |
| CCCCCCCCCCCCCCCC(=O)OC[C@H](CSC[C@H](N)C(=O)N[C@@H](CO)C(=O)N[C@@H](CCCCN)C(=O)N[C@@H](CCCCN)C(=O)N[C@@H](CCCCN)C(=O)N[C@@H](CCCCN)C(=O)O)OC(=O)CCCCCNC(=O)CCCCCCCC (H-C(X1)SKKKK-OH) | 4.75 | 4.75 | Active | Active | Active | Active |  |  |
| CCCCCCCCCCCCCCCC(=O)OC[C@H](CSC[C@H](N)C(=O)N[C@@H](CO)C(=O)N[C@@H](CCCCN)C(=O)N[C@@H](CCCCN)C(=O)N[C@@H](CCCCN)C(=O)N[C@@H](CCCCN)C(=O)O)OC(=O)CCNC(=O)CCCCCCCCCCC (H-C(X2)SKKKK-OH) | 1.68 | 1.04 | Active | Active | Active | Active |  |  |
| CCCCCCCCCCCCCCCC(=O)OC[C@H](CSC[C@H](N)C(=O)N[C@@H](CO)C(=O)N[C@@H](CCCCN)C(=O)N[C@@H](CCCCN)C(=O)N[C@@H](CCCCN)C(=O)N[C@@H](CCCCN)C(=O)O)OC(=O)CCCNC(=O)CCCCCCCCCC (H-C(X3)SKKKK-OH) | 1.96 | 1.38 | Active | Active | Active | Active |  |  |
| CCCCCCCCCCCCCCCC(=O)OC[C@H](CSC[C@H](N)C(=O)N[C@@H](CO)C(=O)N[C@@H](CCCCN)C(=O)N[C@@H](CCCCN)C(=O)N[C@@H](CCCCN)C(=O)N[C@@H](CCCCN)C(=O)O)OC(=O)CCCCCCNC(=O)CCCCCCC (H-C(X4)SKKKK-OH) | 3.37 | 5.69 | Active | Active | Active | Active |  |  |
| CCCCCCCCCCCCCCCC(=O)OC[C@H](CSC[C@H](N)C(=O)N[C@@H](CO)C(=O)N[C@@H](CCCCN)C(=O)N[C@@H](CCCCN)C(=O)N[C@@H](CCCCN)C(=O)N[C@@H](CCCCN)C(=O)O)OC(=O)CCCCNC(=O)CCCCCCCCC (H-C(X5)SKKKK-OH) | 4.65 | 5.61 | Active | Active | Active | Active |  |  |
| CCCCCCCCCCCCCCCC(=O)O[C@H](COC(=O)CCCCCCCCCCNC(=O)CCC)CSC[C@H](N)C(=O)N[C@@H](CO)C(=O)N[C@@H](CCCCN)C(=O)N[C@@H](CCCCN)C(=O)N[C@@H](CCCCN)C(=O)N[C@@H](CCCCN)C(=O)O (H-C(X6)SKKKK-OH) | 4.36 |  |  |  |  |  | Dose-dependent effect | Dose-dependent effect |
| CCCCCCCCCCCCCCCC(=O)O[C@H](COC(=O)CCCCCCCCNC(=O)CCCCC)CSC[C@H](N)C(=O)N[C@@H](CO)C(=O)N[C@@H](CCCCN)C(=O)N[C@@H](CCCCN)C(=O)N[C@@H](CCCCN)C(=O)N[C@@H](CCCCN)C(=O)O (H-C(X7)SKKKK-OH) | 7.52 |  |  |  |  |  | Dose-dependent effect | Dose-dependent effect |
| CCCCCCCCCCCCCCCC(=O)O[C@H](COC(=O)CCCCCCCCCCCNC(=O)CC)CSC[C@H](N)C(=O)N[C@@H](CO)C(=O)N[C@@H](CCCCN)C(=O)N[C@@H](CCCCN)C(=O)N[C@@H](CCCCN)C(=O)N[C@@H](CCCCN)C(=O)O (H-C(X8)SKKKK-OH) | 3.94 |  |  |  |  |  | Dose-dependent effect | Dose-dependent effect |
| CCCCCCCCCCCCCCCC(=O)O[C@H](COC(=O)CCCCCCCCCNC(=O)CCCC)CSC[C@H](N)C(=O)N[C@@H](CO)C(=O)N[C@@H](CCCCN)C(=O)N[C@@H](CCCCN)C(=O)N[C@@H](CCCCN)C(=O)N[C@@H](CCCCN)C(=O)O (H-C(X9)SKKKK-OH) | 6.43 |  |  |  |  |  | Dose-dependent effect | Dose-dependent effect |
